Here are results for 1 molecule from publication PMC7396962 (Xenobiotica; the fate of foreign compounds in biological …, 2020).

As a reminder, the IC50 is the concentration needed to halve the response being measured. As usually defined, the Ki is a dissociation constant, usually derived from enzyme kinetics or from competition with a known ligand.

The target in data set [1] is human carboxylesterase 2. Particulars: ref Li et al., 2015, cited from earlier work.
Data set [2] deals with HepG2 hepatocellular carcinoma cell line. Particulars: cited from earlier work.
The test system of data set [3] is pooled HLM. The data set is described as follows: Glucuronidation of CA in pooled HLM. The class given is in vitro ADME, human. Particulars: higher than phase I metabolism. The method, boiled down: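 Pooled human liver microsomes (1 mg/mL) with test compound 0.16–80 μM, UDPGA 3.5 mM, alamethicin 22 μg/mL, saccharolactone 4.4 mM and MgCl2 0.88 mM in Tris-HCl pH 7.4, 37 °C for 60 min. Phase I run in parallel with 1 mM NADPH. Metabolites quantified by UHPLC-UV (270 nm) as parent equivalents; kinetics fitted by model, CLint = Vmax/Km; triplicate.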

Data set [4] relates to recombinant human UGT isoforms. The data set is described as follows: Reaction phenotyping with twelve recombinant UGT isoforms. The class given is in vitro ADME.
Data set [5] has as its system PPAR-γ. Particulars: ref Ma et al., 2016; cited from earlier work.

≈ marks a conversion by molar mass, not a printed value.

Turning to `CC(C)=CCC/C(C)=C/Cc1cc(-c2coc3cc(O)ccc3c2=O)ccc1O` [CA, Corylifol A], the IC50 in data set [1] (read-out: IC50, human carboxylesterase 2) was 620 nM. The Ki in data set [1] (read-out: Ki, human carboxylesterase 2) is 870 nM. Besides, the “IC50, cytotoxic activity” value in data set [2] is 4.6 µg/mL (≈ 11.8 µM). The “intrinsic clearance value of glucuronidation relative to phase I metabolism” value in data set [3] was found to be 4 fold. The “catalytic activity to CA-glucuronidation” value is “strong catalytic activity” in data set [4] (UGT1A1, 1A7, 1A8 and 1A9); “weak catalytic activity” in data set [4] (UGT1A3, 1A4, 2B4 and 2B7). Also, the “in vitro PPAR-γ activation” value in data set [5] was “PPAR-γ activation”.
